Published values collected from several papers.
Lines come from different studies, so protocols differ.
Target: Platelet-derived growth factor receptor beta (PDGFRB, Homo sapiens, UniProt P09619)

SMILES	test	setting	measurement	value
Cn1cc(-c2cccc(N3CCc4c(sc5c4CC(C)(C)C5)C3=O)c2CO)cc(Nc2ccncn2)c1=O	enzyme activity, inhibitor	1 µM	inhibition	3%
C#Cc1n[nH]c2c(-c3cn([C@@H](C)c4ccccn4)c(=O)[nH]c3=O)cc(F)cc12	enzyme activity, inhibitor	0.1 µM	inhibition	4%
CC(C)(C)c1cc(C=C(C#N)C#N)cc(Br)c1O	enzyme activity, inhibitor	0.5 µM	remaining activity	104%
COc1ncccc1-c1cnn2ccc(N3CCN(C(=O)OC(C)C)CC3)nc12	binding, competition with immobilised ligand	1 µM	remaining binding	83%
N#CC1(c2ccccn2)CCN(Cc2cc(C(=O)O)c(=O)n3ccccc23)CC1	cell-free assay, competition with immobilised ligand	1 µM	remaining binding	100%
COCc1c(-c2cc3cc(C)cc(OC)c3s2)c2c(N)ncnn2c1CN1CCNC(=O)C1	cell-free assay, competition with immobilised ligand	1 µM	inhibition	86%
O=c1[nH]c2ccccc2n1C1CCN(Cc2ccc(-c3[nH]c4cc5ncnc5cc4nc3-c3ccccc3)cc2)CC1	enzyme activity	0.5 µM	remaining activity	102%
Nc1ncc(-c2nc(N3CCOCC3)nc(N3CCOCC3)n2)c(C(F)F)n1	binding, competition with immobilised ligand	10 µM	remaining binding	69%
C#Cc1n[nH]c2c(-c3cn([C@@H](C)c4ccccc4)c(=O)[nH]c3=O)cc(F)cc12	enzyme activity, inhibitor	0.1 µM	inhibition	3.1%
Cn1cncc1[C@](O)(COc1ccc(C#N)cc1-c1ccc(OC(F)(F)F)cc1)c1ccc(C#N)cc1	cell-free assay, competition with immobilised ligand	1 µM	remaining binding	100%
Cn1cc(-c2cc(F)cc(N3CCn4c(cc5c4CCCC5)C3=O)c2CO)cc(Nc2ccc(N3CCN(C4COC4)CC3)cn2)c1=O	enzyme activity, inhibitor	0.1 µM	inhibition	2%
